Test results as given in ChEMBL document CHEMBL1926614, “Substituted thiazoles V. synthesis and antitumor activity of novel thiazolo[2,3-b]quinazoline and pyrido[4,3-d]thiazolo[3,2-a]pyrimidine analogues” (2012).

Columns and labels:
Type in all cases: functional
[1] = tested on: UACC-257; test: Growth inhibition of human UACC257 cells at 10 uM after 48 hrs by coulter counting; conditions: UACC-257, 48 h, read-out: GI
Method in brief: (§1)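 Single-dose screen in the NCI 60 human tumor cell line panel (nine subpanels). Compounds dissolved in DMSO and diluted in phosphate buffered saline, keeping final DMSO below 1%. Added in duplicate wells to cells at 6 × 10⁴ cells/ml. Controls held PBS and DMSO at matching dilutions. Incubated at 37 °C, humidified, 5% CO₂. Reported as percent growth of treated cells.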

[2] = tested on: UACC-62; test: Growth inhibition of human UACC62 cells at 10 uM after 48 hrs by coulter counting; conditions: UACC-62, 48 h, read-out: GI; method in brief: as §1
[3] = tested on: CCRF-CEM; test: Growth inhibition of human CCRF-CEM cells at 10 uM after 48 hrs by coulter counting; conditions: read-out: GI
Method in brief: (§2)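 Single-dose primary screen across the full NCI 60-cell-line panel. Stocks were made in DMSO and diluted in PBS to a final DMSO below 1%. Cultures at 6 × 10⁴ cells/ml were run in duplicate wells alongside PBS/DMSO vehicle controls at 37 °C in humidified 5% CO₂. Data were expressed as percent growth of treated cells.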

[4] = tested on: HL-60(TB); test: Growth inhibition of human HL-60(TB) cells at 10 uM after 48 hrs by coulter counting; conditions: HL-60, 48 h, read-out: GI
Method in brief: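 Test compound was dissolved in DMSO and diluted in phosphate-buffered saline to a final DMSO level below 1%. Dilutions were plated in duplicate with cell culture at 6 × 10⁴ cells/ml. Vehicle controls held PBS and DMSO at matching dilutions. Incubation was at 37 °C, humidified, under 5% CO₂. Data were reported as percent growth of treated cells.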

[5] = tested on: K562; test: Growth inhibition of human K562 cells at 10 uM after 48 hrs by coulter counting; conditions: K562, 48 h, read-out: GI; method in brief: as §2
[6] = tested on: MOLT-4; test: Growth inhibition of human MOLT4 cells at 10 uM after 48 hrs by coulter counting; conditions: MOLT-4, 48 h, read-out: GI; method in brief: as §2
[7] = tested on: RPMI-8226; test: Growth inhibition of human RPMI8226 cells at 10 uM after 48 hrs by coulter counting; conditions: RPMI-8226, 48 h, read-out: GI; method in brief: as §2
[8] = tested on: A549; test: Growth inhibition of human A549 cells at 10 uM after 48 hrs by coulter counting; conditions: A549, 48 h, read-out: GI; method in brief: as §2
[9] = tested on: EKVX; test: Growth inhibition of human EKVX cells at 10 uM after 48 hrs by coulter counting; conditions: read-out: GI; method in brief: as §2
[10] = tested on: NCI-H226; test: Growth inhibition of human NCI-H226 cells at 10 uM after 48 hrs by coulter counting; conditions: NCI-H226, 48 h, read-out: GI; method in brief: as §2
[11] = tested on: NCI-H23; test: Growth inhibition of human NCI-H23 cells at 10 uM after 48 hrs by coulter counting; conditions: NCI-H23, 48 h, read-out: GI; method in brief: as §2
[12] = Growth inhibition of human NCI-322M cells at 10 uM after 48 hrs by coulter counting; conditions: read-out: GI; method in brief: as §2
[13] = tested on: NCI-H522; test: Growth inhibition of human NCI-H522 cells at 10 uM after 48 hrs by coulter counting; conditions: NCI-H522, 48 h, read-out: GI; method in brief: as §2
[14] = tested on: HCT-116; test: Growth inhibition of human HCT116 cells at 10 uM after 48 hrs by coulter counting; conditions: HCT-116, 48 h, read-out: GI; method in brief: as §2
[15] = tested on: HCC 2998; test: Growth inhibition of human HCC2998 cells at 10 uM after 48 hrs by coulter counting; conditions: HCC 2998, 48 h, read-out: GI; method in brief: as §2
[16] = tested on: HT-29; test: Growth inhibition of human HT-29 cells at 10 uM after 48 hrs by coulter counting; conditions: HT-29, 48 h, read-out: GI; method in brief: as §2
[17] = tested on: KM12; test: Growth inhibition of human KM12 cells at 10 uM after 48 hrs by coulter counting; conditions: KM12, 48 h, read-out: GI; method in brief: as §2
[18] = tested on: SF-268; test: Growth inhibition of human SF268 cells at 10 uM after 48 hrs by coulter counting; conditions: SF-268, 48 h, read-out: GI; method in brief: as §2
[19] = tested on: SF-295; test: Growth inhibition of human SF295 cells at 10 uM after 48 hrs by coulter counting; conditions: SF-295, 48 h, read-out: GI; method in brief: as §2
[20] = tested on: SNB-19; test: Growth inhibition of human SNB19 cells at 10 uM after 48 hrs by coulter counting; conditions: SNB-19, 48 h, read-out: GI; method in brief: as §2
[21] = tested on: SNB-75; test: Growth inhibition of human SNB75 cells at 10 uM after 48 hrs by coulter counting; conditions: SNB-75, 48 h, read-out: GI; method in brief: as §2
[22] = tested on: U-251; test: Growth inhibition of human U251 cells at 10 uM after 48 hrs by coulter counting; conditions: U-251, 48 h, read-out: GI; method in brief: as §1
[23] = tested on: LOX IMVI; test: Growth inhibition of human LOXIMVI cells at 10 uM after 48 hrs by coulter counting; conditions: read-out: GI; method in brief: as §2
[24] = tested on: M14; test: Growth inhibition of human M14 cells at 10 uM after 48 hrs by coulter counting; conditions: M14, 48 h, read-out: GI; method in brief: as §2
[25] = tested on: MDA-MB-435; test: Growth inhibition of human MDA-MB-435 cells at 10 uM after 48 hrs by coulter counting; conditions: MDA-MB-435, 48 h, read-out: GI; method in brief: as §2
[26] = tested on: SK-MEL-2; test: Growth inhibition of human SK-MEL-2 cells at 10 uM after 48 hrs by coulter counting; conditions: SK-MEL-2, 48 h, read-out: GI; method in brief: as §2
[27] = tested on: SK-MEL-28; test: Growth inhibition of human SK-MEL-28 cells at 10 uM after 48 hrs by coulter counting; conditions: SK-MEL-28, 48 h, read-out: GI; method in brief: as §2
[28] = tested on: SK-MEL-5; test: Growth inhibition of human SK-MEL-5 cells at 10 uM after 48 hrs by coulter counting; conditions: SK-MEL-5, 48 h, read-out: GI; method in brief: as §2
[29] = tested on: IGROV-1; test: Growth inhibition of human IGROV1 cells at 10 uM after 48 hrs by coulter counting; conditions: IGROV-1, 48 h, read-out: GI; method in brief: as §2
[30] = tested on: OVCAR-4; test: Growth inhibition of human OVCAR4 cells at 10 uM after 48 hrs by coulter counting; conditions: OVCAR-4, 48 h, read-out: GI; method in brief: as §2
[31] = tested on: NCI/ADR-RES; test: Growth inhibition of human NCI/ADR-RES cells at 10 uM after 48 hrs by coulter counting; conditions: read-out: GI; method in brief: as §2
[32] = tested on: A498; test: Growth inhibition of human A498 cells at 10 uM after 48 hrs by coulter counting; conditions: A498, 48 h, read-out: GI; method in brief: as §2
[33] = tested on: ACHN; test: Growth inhibition of human ACHN cells at 10 uM after 48 hrs by coulter counting; conditions: read-out: GI; method in brief: as §2
[34] = tested on: CAKI-1; test: Growth inhibition of human Caki1 cells at 10 uM after 48 hrs by coulter counting; conditions: CAKI-1, 48 h, read-out: GI; method in brief: as §2
[35] = tested on: UO-31; test: Growth inhibition of human UO31 cells at 10 uM after 48 hrs by coulter counting; conditions: UO-31, 48 h, read-out: GI; method in brief: as §1
[36] = tested on: DU-145; test: Growth inhibition of human DU145 cells at 10 uM after 48 hrs by coulter counting; conditions: DU-145, 48 h, read-out: GI; method in brief: as §2
[37] = tested on: MCF7; test: Growth inhibition of human MCF7 cells at 10 uM after 48 hrs by coulter counting; conditions: MCF7, 48 h, read-out: GI; method in brief: as §2
[38] = tested on: BT-549; test: Growth inhibition of human BT549 cells at 10 uM after 48 hrs by coulter counting; conditions: BT-549, 48 h, read-out: GI; method in brief: as §2
[39] = tested on: T47D; test: Growth inhibition of human T47D cells at 10 uM after 48 hrs by coulter counting; conditions: read-out: GI; method in brief: as §1
[40] = tested on: HOP-62; test: Growth inhibition of human HOP62 cells at 10 uM after 48 hrs by coulter counting; conditions: HOP-62, 48 h, read-out: GI; method in brief: as §2
[41] = tested on: NCI-H460; test: Growth inhibition of human NCI-H460 cells at 10 uM after 48 hrs by coulter counting; conditions: NCI-H460, 48 h, read-out: GI; method in brief: as §2

Measured: inhibition of growth at 10 µM

COc1cc(/C=C2\CCCC3=C2N=C2SC=C(C)N2C3c2cc(OC)c(OC)c(OC)c2)cc(OC)c1OC (stereo not given)
> 10%: [1] | [2] | [3] | [4] | [5] | [6] | [7] | [8] | [9] | [10] | [11] | [12] | [13] | [14] | [15] | [16] | [17] | [18] | [19] | [20] | [21] | [22] | [23] | [24] | [25] | [26] | [27] | [28] | [29] | [30] | [31] | [32] | [33] | [34] | [36] | [37] | [38] | [39]
20%: [35]

CC1=CSC2=NC3=C(CCC/C3=C\c3cccs3)C(c3cccs3)N12 (stereo not given)
14.3%: [32]
16.6%: [21]
> 10%: [1] | [2] | [3] | [5] | [6] | [7] | [8] | [9] | [10] | [11] | [12] | [41] | [13] | [14] | [15] | [16] | [17] | [18] | [19] | [20] | [22] | [23] | [24] | [25] | [26] | [27] | [28] | [29] | [30] | [31] | [33] | [34] | [36] | [37] | [38] | [39]
24.5%: [35]
11.4%: [4]
11.3%: [40]
